≈ marks a conversion by molar mass, not a printed value.

One may read the MIC90 as an inhibitory concentration at the 90% level, which refers to growth in some studies and to a panel of isolates in others. For orientation: MIC means the lowest concentration found to suppress growth. Broadly, the IC50 is the concentration that gives 50% inhibition.

In one experiment the test system is Staphylococcus aureus. Put plainly: Antibacterial activity against Staphylococcus aureus ATCC 6538 after 24 hrs. The note with it: ATCC 6538, 24 h. The class given is functional. Summed up: (§1)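 Broth microdilution in LB. Precultures were grown 24 h at 37 °C in 10 mL LB and diluted 1/1000 (OD600 0.01) into 96-well plates. Two-fold serial dilutions were made from 10 mg/mL stocks, 2 µL per 200 µL medium. Plates were incubated 24 h at 37 °C and OD read at 595 nm. MIC is the concentration giving a 90% decrease versus DMSO-only control, obtained by curve fitting.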

The subject of experiment [1] is Staphylococcus haemolyticus. Put plainly: Antibacterial activity against Staphylococcus haemolyticus MNHN26 after 24 hrs. The note with it: MNHN26, 24 h. In kind it is functional. A digest of the protocol:
as §1

The test system of a further experiment is Enterococcus faecalis. Put plainly: Antibacterial activity against Enterococcus faecalis CIP 103014 after 24 hrs. The note with it: CIP 103014, 24 h. In kind it is functional. A digest of the protocol: as §1
Another experiment relates to Escherichia coli. Put plainly: Antibacterial activity against Escherichia coli ATCC 8739 after 24 hrs. In kind it is functional. The note with it: ATCC 8739, ATCC 8739, 24 h. Summed up:
as §1

A further experiment concerns HeLa. Put plainly: Cytotoxicity against human HeLa cells assessed as reduction in cell viability by MTT assay. The class given is functional, cell-based. A digest of the protocol:
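HeLa cells were seeded at 2500 cells/well, incubated overnight, then exposed in exponential growth to a range of concentrations for four doubling times. Viability was measured by MTT, 4 h at 37 °C, with formazan read at 560 nm. Concentration inhibiting growth by 50% versus untreated controls was taken from dose-survival curves. At least three independent experiments, each in duplicate; cisplatin served as control.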
(Formazan colour is commonly taken as a measure of viable cells.)

Regarding `CC(=O)O[C@H]1[C@@H]2C(=O)c3c(C)cc(O)c4c3[C@@]1(COC4=O)C1=C2c2c(C)cc(O)c3c2[C@@](O)(COC3=O)C1=O`, the results for the MIC90 (with Staphylococcus aureus; in experiment [1]; against Enterococcus faecalis) were 29.3 µg/mL (≈ 55 µM), greater than 30 µg/mL and greater than 30 µg/mL, respectively. Further, the MIC in the experiment on Escherichia coli was greater than 100 µg/mL. The IC50 in the experiment on HeLa is greater than 100 µM.
Take `CO[C@@]12c3c(C)cc(O)c4c3C(=C(O)[C@@H]1[C@]13COC(=O)c5c(O)cc(C)c(c51)C(=O)[C@H]2[C@@H]3OC(C)=O)C=NC4=O`: the MIC90 is 5 µg/mL (≈ 9.17 µM) in the experiment on Staphylococcus aureus, 20.4 µg/mL (≈ 37.4 µM) in experiment [1] and greater than 30 µg/mL with Enterococcus faecalis. Besides, in the experiment on Escherichia coli, the MIC is greater than 100 µg/mL. Besides, in the experiment on HeLa, the IC50 was determined as 49.5 µM.
For `CC(=O)O[C@H]1[C@@H]2C(=O)c3c(C)cc(O)c4c3[C@@]1(COC4=O)c1c(O)c(C=O)c3cc(O)cc(C)c3c12` the same measures were greater than 50 µg/mL, greater than 50 µg/mL, greater than 50 µg/mL, greater than 100 µg/mL and greater than 50 µM.
Take `CO[C@H]1OC(=O)c2c(O)cc(C)c3c4c(c(O)c1c23)[C@]12COC(=O)c3c(O)cc(C)c(c31)C(=O)[C@H]4[C@@H]2OC(C)=O`: the MIC90 in the experiment on Staphylococcus aureus is 15.6 µg/mL (≈ 28.5 µM); in experiment [1], greater than 30 µg/mL; against Enterococcus faecalis it was greater than 30 µg/mL. The compound also displayed an MIC with Escherichia coli greater than 100 µg/mL. Moreover, the IC50 with HeLa is greater than 50 µM.
For the compound `CC(=O)O[C@H]1[C@@H]2C(=O)c3c(C)cc(O)c4c3[C@@]1(COC4=O)c1c(O)c3c4c(c(O)cc(C)c4c12)C(=O)OC3`, the MIC90 against Staphylococcus aureus worked out at 5.2 µg/mL (≈ 10.1 µM); in experiment [1], 9.5 µg/mL (≈ 18.4 µM); against Enterococcus faecalis, 2.4 µg/mL (≈ 4.65 µM). Further, in the experiment on Escherichia coli, the MIC is greater than 100 µg/mL.
`CN(C)[C@@H]1C(O)=C(C(N)=O)C(=O)[C@@]2(O)C(O)=C3C(=O)c4c(O)cccc4[C@@](C)(O)[C@H]3C[C@@H]12` [TETRACYCLINE]: the MIC90 against Staphylococcus aureus stood at 0.05 µg/mL (≈ 0.113 µM); in experiment [1], 29.5 µg/mL (≈ 66.4 µM); with Enterococcus faecalis, 0.4 µg/mL (≈ 0.9 µM).
